These results are taken from article PMC3493172 (Biochemistry, 2012).

Data set [1] addresses T1, EAAC1 (Rattus norvegicus, UniProt P51907).
T1 sequence (P51907 1-523): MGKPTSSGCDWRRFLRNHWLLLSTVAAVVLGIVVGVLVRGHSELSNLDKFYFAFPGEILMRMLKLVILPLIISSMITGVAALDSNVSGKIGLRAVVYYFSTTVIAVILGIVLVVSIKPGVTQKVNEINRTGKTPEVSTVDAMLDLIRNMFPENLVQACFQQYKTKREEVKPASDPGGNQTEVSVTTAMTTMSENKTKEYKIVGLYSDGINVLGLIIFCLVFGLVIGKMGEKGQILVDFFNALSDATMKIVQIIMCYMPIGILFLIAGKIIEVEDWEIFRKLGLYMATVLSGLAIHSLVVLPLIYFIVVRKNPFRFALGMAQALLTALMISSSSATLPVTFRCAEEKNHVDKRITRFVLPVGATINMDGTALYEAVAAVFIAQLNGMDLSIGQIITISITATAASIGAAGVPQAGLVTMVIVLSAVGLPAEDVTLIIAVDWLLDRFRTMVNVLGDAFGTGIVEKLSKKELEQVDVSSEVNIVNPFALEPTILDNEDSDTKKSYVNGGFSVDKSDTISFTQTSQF
In words: Whole-cell current recording of EAAC1WT expressed in HEK 293T cells. Format: cell-based. To be noted: for effect on anion current when applied alone: 100 μM applied alone, intracellular SCN−. The method, boiled down: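 HEK 293T cells transfected with EAAC1 plasmid plus RFP DNA (JetPRIME) and used at least 24 h later; whole-cell patch clamp held at 0 mV. Ki came from test-compound dose-response curves of glutamate-induced anion current at 20, 50 and 100 μM L-glutamate (forward mode: 140 mM NaCl outside, 140 mM KSCN pipette). Reverse mode used KSCN outside with NaCl + 10 mM L-Glu in the pipette. Homoexchange used NaCl + 1 mM L-glutamate outside with NaSCN + 10 mM L-glutamate in the pipette.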

For the next data set, the target named is T2, EAAC1R446Q (Rattus norvegicus, UniProt P51907, R446Q).
T2 sequence (P51907 1-523 R446Q): T1 sequence (P51907 1-523) with R446Q
Kind of data set: Whole-cell current recording of EAAC1 with the R446Q mutation, exchange mode. Format: cell-based. To be noted: application of 1 mM L-glutamate or 0.2 mM TBOA; NaSCN pipette; 0 mV.

The conditions of data set [2]: physiological conditions; cited from earlier work.
Another data set relates to glutamate transport. The note with it: cited from earlier work.
Data set [3] concerns the target T1, EAAC1. Kind of data set: Laser-pulse photolysis of MNI-caged glutamate, pre-steady-state kinetics. Format: cell-based. The method, boiled down: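 HEK 293T cells co-transfected with EAAC1 and RFP plasmids, used ≥24 h later; whole-cell clamp at 0 mV. 1 mM MNI-caged L-glutamate pre-applied 4 s, then ~5 ns 355 nm pulse releasing ~60–100 μM glutamate; 160 ms at 50 kHz, ±10 μM test compound. Bath 140 mM NaMES; pipette 140 mM KMES (transport) or KSCN (anion). Exponential fits→decay rate constants.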

Data set [4] concerns the target T1, EAAC1. Kind of data set: Pre-incubation / rapid solution exchange experiment. Format: cell-based. In outline: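 Transfected HEK 293T cells, whole-cell at 0 mV; bath 140 mM NaMES, pipette 140 mM KSCN. Test compound (3, 20 or 100 μM) applied 2 s by solution exchange, then rapid washout with simultaneous switch to 1 mM L-glutamate (~10 ms exchange resolution, ~100 mbar). Responses normalised to a 100 μM glutamate control, n = 3; observed rate constants taken as 1/τ.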

Data set [5] is described as follows: pKa of the 3-hydroxyl-Δ2-isoxazoline group. Format: physicochemical. To be noted: pH 7.3, based on its pKa.
For data set [6] the following is noted: cited from earlier work.
For data set [7], the system named is glutamate transporters in synaptosomes prepared from rat brains. The note with it: (+)-HIP-B eutomer versus (−)-HIP-B; cited from earlier work.

Structures are written as SMILES. Numbering of substitutions follows the chain as printed. “And” between values parts separate entries of the source, which are not always exact repeats. Identical values can stand only once. Like-named read-outs stand apart in the source and are kept apart here.

As for `N[C@H](C(=O)O)[C@H](OCc1ccccc1)C(=O)O` (racemic) [TBOA, DL-threo-β-benzyloxyaspartic acid], the “effect on anion current when applied alone” value on EAAC1 [1] (0 mV) is on record as “generated outward current”. Moreover, at EAAC1R446Q, the “current induced in EAAC1R446Q” value was under 5 pA. For the same molecule, in data set [2], the neurotoxicity entry was “neurotoxic”. Moreover, the “apparent affinity for inhibition of glutamate transport” value in the data set with glutamate transport is given as “sub-μM range”.
As for `O=C(O)[C@H]1NC[C@@H]2C(O)=NO[C@@H]21` [(+)-HIP-B, (+)-(3aS,6S,6aS)-3-Hydroxy-4,5,6,6a-tetrahydro-3aH-pyrrolo[3,4-d]isoxazole-6-carboxylic acid], the “effect on anion current when applied alone” value at EAAC1 [1] (0 mV) is “did not induce or inhibit anion current”. At EAAC1 [1] (100 μM, NaMES extracellular, KMES pipette, 0 mV), the “transport current when applied alone” value is “did not elicit transport current”. For the same molecule, the “alleviation of TBOA (1 μM) inhibition of leak anion current” value at EAAC1 [1] (any concentration tested, up to 70 μM, in the presence of 1 μM TBOA) is reported as “unable to alleviate the TBOA effect”. Further, the Ki was about 20 µM on EAAC1 [1] (read-out: Ki value (range used for estimate), approximate value in discussion); 8.7 ± 1.5 µM on EAAC1 [1] (read-out: inhibition constant Ki, glutamate-induced anion current, forward transport mode, 20 μM glutamate, n = 3, 0 mV, KSCN pipette); 9.2 ± 1.2 µM on EAAC1 [1] (read-out: inhibition constant Ki, glutamate-induced anion current, forward transport mode, 100 μM glutamate, n = 3, 0 mV, KSCN pipette); 23.2 ± 2.5 µM at EAAC1 [1] (read-out: inhibition constant in the reverse transport mode, 20 μM glutamate, n = 3, reverse transport mode). At EAAC1 [3] (anion conducting mode), the “effect on peak of transient anion current” value was “inhibited strongly”. Besides, the “effect on decay time constants τfast and τslow of transient transport current” value at EAAC1 [3] (forward transport mode) is reported as “virtually unaffected”. Further, the “bimolecular rate constant for binding” value on EAAC1 [4] (estimated from Ki in the 20 μM range and dissociation on the 50 ms time scale) is listed as ~10^6 M^−1s^−1. The “time scale of binding at the relevant concentration range” value on EAAC1 [4] (estimated from bimolecular rate constant) was 20 to 50 ms. Further, on EAAC1 [4] (washout), the “time for full reversal of inhibition” value is recorded as at most 500 ms. The “time scale of dissociation from binding site” value on EAAC1 [4] (washout experiment) is 50 to 60 ms and ~50 ms. The “fraction in neutral form” value in [5] is “less than 1%”. The “pKa of the 3-hydroxyl-Δ2-isoxazoline group” value in data set [6] is recorded as 5.1. Further, in [7], the “eudismic ratio, inhibition of [3H]D-aspartate uptake” value is listed as 10.
In the case of `N[C@@H](CCC(=O)O)C(=O)O` [glutamate, L-glutamate, reference compound], the “time constant for activation of anion current by glutamate” value at EAAC1 [4] (1 mM glutamate, no inhibitor, limited by solution exchange) worked out at 7 ± 2 ms. Also, on EAAC1R446Q, the “current induced in EAAC1R446Q” value was under 5 pA.
